Assay outcomes deposited in PubChem by several laboratories.
Rows were chosen to be rich in hits. Some 1.9% of all compounds tested hit in one or more screens of this group.
PP1 counter – PP1-alpha phosphatase inhibitors, primary screen, counter-screen for PP5 inhibitor project, biochemical, fluorescence, OMFP substrate, single point; hit rate 0.9% among 320,000; inhibition, % at 6.7 µM; purified PP1alpha;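 active means inhibition above the mean inhibition of all tested compounds plus 3 SD, computed separately for each screening campaign, cut at about 15% in these data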
HIF act – HIF pathway transcriptional activators, primary screen, cell-based, U2OS HRE-luciferase, luminescence; U2OS HRE-luciferase reporter; normalized: DMSO 0%, desferrioxamine 100%; activation, % at 7.5 µM (by protocol); hit rate 0.32% among 300,000; AID 1910, 2009;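 active means mean activation of at least 10% of the iron chelator positive control signal, with at least half of replicates also reaching 10%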
PP5 primary – PP5 phosphatase inhibitors, primary screen, biochemical, fluorescence; Serine/threonine-protein phosphatase 5 (Homo sapiens), P53041; purified PP5c, OMFP substrate fluorescence; inhibition, % at 6.7 µM; hit rate 0.18% among 320,000; AID 1987, 2009;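 active means inhibition above the campaign's mean inhibition across all tested compounds plus 3 SD, cut at about 9.5% in these data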;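 further: 0% = DMSO only and 100% = 100 µM cantharidin control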
Target sequence (P53041 whole entry, looked up): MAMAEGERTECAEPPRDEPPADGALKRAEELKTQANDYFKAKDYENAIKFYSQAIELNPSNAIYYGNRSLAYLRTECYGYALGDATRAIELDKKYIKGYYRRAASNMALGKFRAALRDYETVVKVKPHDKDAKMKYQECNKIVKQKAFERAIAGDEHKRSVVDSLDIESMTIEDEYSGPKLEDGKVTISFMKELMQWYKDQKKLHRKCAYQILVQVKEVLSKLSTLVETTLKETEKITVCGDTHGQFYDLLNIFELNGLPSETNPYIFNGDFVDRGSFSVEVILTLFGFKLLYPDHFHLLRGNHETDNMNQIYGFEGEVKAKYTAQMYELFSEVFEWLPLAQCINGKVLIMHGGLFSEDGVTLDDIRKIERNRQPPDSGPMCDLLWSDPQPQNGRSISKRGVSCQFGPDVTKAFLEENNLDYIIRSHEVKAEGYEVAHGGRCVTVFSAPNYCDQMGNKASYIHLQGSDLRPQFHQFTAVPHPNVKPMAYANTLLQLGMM
DNA FID counter-1 – compounds displacing fluorescent DNA intercalator, primary screen, artefact control for HCV NS3 helicase inhibitor project, biochemical, FID fluorescence. DNA fluorescent intercalator displacement. AID 1845, 2009. hit rate 0.17% among 290,000. inhibition, % at 7.9 µM;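 further: 0% = vehicle and 100% = reference compound; higher means more ethidium bromide displaced from hairpin DNA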
NS3 helicase inh – inhibitors of HCV NS3 helicase, primary screen, biochemical, Cy5 molecular beacon fluorescence | Hepatitis C virus NS3 helicase | inhibition, % at 10.9 µM | NS3 helicase DNA unwinding | hit rate 0.56% among 290,000 | AID 1800, 2009;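 active means inhibition above the mean of all tested compounds plus 3 SD, set per campaign, cut at about 35% in these data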;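 further: 0% = DMSO wells and 100% = thioflavine S control wells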
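Control set: DMSO versus 110 µM thioflavine S; Material: NS3 helicase fragment of HCV; Measured by: Cy5 fluorescence at 0 and 60 min, beacon hairpin quenching; Read-out basis: percent inhibition from t60/t0 fluorescence ratio; Times: reaction time 60 min, 25 °C; Repeats: single replicate; Compound dosing: single dose, 10.9 µM nominal final, DMSO 0.8% final.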
NS3 helicase cf – HCV NS3 helicase inhibitors, retest, confirmation, biochemical, Cy5 molecular beacon fluorescence, triplicate; inhibition, % at 10.9 µM; NS3 helicase DNA unwinding; shares compounds with NS3 helicase inh; hit rate 31% among 1,600;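 active means inhibition above the mean of all tested compounds plus 3 SD, cutoff set per campaign, cut at about 36% in these data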
DNA FID counter-2 – compounds displacing fluorescent DNA intercalator, artefact control for HCV NS3 helicase inhibitor project, biochemical, FID fluorescence, triplicate; shares compounds with NS3 helicase inh; DNA fluorescent intercalator displacement; inhibition, % at 7.9 µM; hit rate 4% among 1,600;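 further: 0% = vehicle and 100% = reference compound; higher means more displacement of ethidium bromide from the DNA hairpin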
FID counter DR – compounds displacing fluorescent intercalator from DNA, dose response, counter-screen for HCV NS3 helicase inhibitor project, biochemical, fluorescence; shares compounds with NS3 helicase inh; fluorescent intercalator displacement from DNA; IC50, µM; 120 tested, under 10 active; AID 2172, 2009; call rule not given here
Starred values were filed as active, the others as inactive; x = no result given. Unless noted, no stated cut-off is given here; in the data, active means inhibition above about 37%; inactive means the rest.

SMILES | PP1 counter | HIF act | PP5 primary | DNA FID counter-1 | NS3 helicase inh | NS3 helicase cf | DNA FID counter-2 | others
O=C(N/C(=C\c1ccccc1)C(=O)N1CCOCC1)c1ccccc1Cl | -9 | 0 | -1 | -27 | 36* | -7 | -8
Cc1cccc(N2CCN(C(=O)NC(C)c3ccc(F)c(F)c3)CC2)c1C (stereo not given) | -6 | 0 | -1 | -30 | -6 | x | x
Cc1ccccc1-c1cccc([C@@H]2C[C@H]3CN(Cc4cccnc4)C(=O)[C@]34CCCN24)c1 | -2 | 0 | 0 | -21 | 8 | x | x
Cc1ccc(S(=O)(=O)N(Cc2ccc(Cl)cc2)c2ccccc2C(=O)O)cc1 | -5 | -1 | 2 | -32 | 36* | 41* | -24
Cc1ccc(-c2ccc(C3C(C#N)=C(N)Oc4n[nH]c(C)c43)o2)cc1 (stereo not given) | 3 | 3 | 4 | -14 | 40* | -25 | 8
CCOC(=O)c1cnc(-c2ccccc2)nc1N1CCOCC1 | -3 | 0 | 1 | -16 | 49* | -14 | -20
Cc1ccc(-n2cccc2/C=C2\C(=N)N3N=C(c4ccco4)SC3=NC2=O)cc1 | 9 | 0 | 2 | -26 | 42* | 85* | -23 | FID counter DR=>79
Cc1ccc(C(=O)N/N=C\c2ccc(-c3ccc(Cl)c(Cl)c3)o2)cn1 | 4 | 0 | 0 | -26 | 69* | -7 | -7
CCC(C)(C(=O)NC1CCCCC1)N(C(=O)CNC(=O)c1ccccc1)c1c(C)n(C)n(-c2ccccc2)c1=O (stereo not given) | 3 | 0 | -2 | -16 | 0 | x | x
O=[N+]([O-])c1ccc(O)c(P(=O)(c2ccccc2)c2ccccc2)c1 | 2 | 1 | -1 | -21 | 7 | x | x
CCn1c(=O)c(C(=O)NNC(=O)c2ccccc2F)c(O)c2ccccc21 | 8 | -1 | 1 | -21 | 8 | x | x
CCCOc1ccc(C2C(C(=O)c3ccc(C)o3)=C(O)C(=O)N2Cc2ccco2)cc1OCC (stereo not given) | 35* | 0 | 2 | -38 | 37* | 55* | -38 | FID counter DR=>79
C=CCSc1nnc(NC(=O)c2cccc(S(=O)(=O)N(C)c3ccccc3)c2)s1 | 7 | -3 | 1 | -5 | 1 | x | x
COc1cc(OC)c(/C=N/N2CCN(c3ccccc3OC)CC2)c(OC)c1 | -3 | 1 | 0 | -31 | -15 | x | x
CCN(CC)c1ccc(N=C2C(=O)Nc3ccccc32)cc1 | 7 | -1 | 3 | -9 | 45* | 19 | 22
COc1ccc(C(=O)N/N=C/c2ccc(OC)c(COc3ccc(F)cc3)c2)cc1 | -1 | 0 | 5 | -25 | -9 | x | x
Cc1ccc(Cn2nnc3c(=O)[nH]c(C4CCN(S(=O)(=O)Cc5ccccc5)CC4)nc32)cc1 | 10 | 2 | 4 | -29 | -4 | x | x
Cc1cc(O)c(C(=O)/C=C/c2ccccc2Br)c(=O)o1 | 12 | -28 | 1 | -33 | 48* | 17 | 7
Cc1cccc(-c2nc3ccccc3c(=O)n2NC(=S)N(C)C)c1 | 1 | 0 | 0 | -7 | 39* | -1 | -10
O=C(C(Cc1ccccc1)n1cccc1)N1CCN(Cc2ccccc2)CC1 (stereo not given) | 6 | -1 | -6 | -17 | 42* | -9 | 14
COC(=O)c1ccc(-n2c(C)cc(/C=N/Nc3nc(C)cc(=O)[nH]3)c2C)cc1 | 6 | 0 | 1 | -21 | 38* | 0 | -26
Cc1cc(C)cc(OCC(=O)Nc2ccc(-n3cnnn3)cc2)c1 | 2 | x | 3 | x | x | x | x
Cc1ccn2c(NC3CCCCC3)c(C)nc2c1 | -2 | 0 | 1 | 0 | 0 | x | x
